Screening data as filed in PubChem.
Compounds with a hit are over-represented: about 3.8% of the library has one in this group of screens.
KCNK9 block = inhibitors of human KCNK9 two-pore domain potassium channel. Q9NPC2. HEK293 KCNK9, FluxOR thallium flux fluorescence; active compounds read low. B-score at 10 µM. 310,000 compounds, 1.2% hits;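 active = ratio B-score over 3 SD below the library mean, with starting fluorescence within 5 SD of its mean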;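 note: negative B-score means less thallium flux so channel inhibition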
Kir21 inh = Kir2.1 (mouse) channel inhibition; HEK293-Kir2.1, FluxOR thallium flux fluorescence; active compounds read low; 310,000 compounds, 0.85% hits; P35561; B-score at 10 µM;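 active = fluorescence ratio B-score at or below minus 3 SD of library scores, with starting-brightness B-score within 2 SD, cut at about -4.2 in these data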;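 note: channel flux triggered by added potassium and thallium sulfate stimulus; B-score of peak minus minimum fluorescence over baseline after thallium stimulus; more negative B-score means stronger Kir2.1 block with less thallium influx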
KCNK3 inh = human KCNK3 channel inhibition, primary screen | B-score at 10 µM | O14649 | 340,000 compounds, 0.84% hits | AID 602410 | CHO-KCNK3 thallium flux, FluxOR fluorescence; active compounds read low;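 active = B-score under library mean minus 4 SD, starting fluorescence ratio at most library mean plus 5 SD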;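 note: more negative B-score means stronger inhibition of thallium flux through KCNK3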
Target sequence (O14649 whole entry, looked up): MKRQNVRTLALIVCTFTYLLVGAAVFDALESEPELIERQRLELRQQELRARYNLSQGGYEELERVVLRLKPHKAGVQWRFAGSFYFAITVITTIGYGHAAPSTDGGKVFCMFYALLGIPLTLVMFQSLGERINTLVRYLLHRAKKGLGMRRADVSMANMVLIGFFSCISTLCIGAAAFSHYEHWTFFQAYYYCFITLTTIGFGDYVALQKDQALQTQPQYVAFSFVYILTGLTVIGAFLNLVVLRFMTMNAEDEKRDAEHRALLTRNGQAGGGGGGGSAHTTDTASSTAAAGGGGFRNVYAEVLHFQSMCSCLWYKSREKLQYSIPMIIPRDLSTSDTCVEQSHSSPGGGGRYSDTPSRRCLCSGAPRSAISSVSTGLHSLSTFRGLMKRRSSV
KCNQ1 inh = inhibitors of human KCNQ1 potassium channel. B-score at 10 µM. 310,000 compounds, 1.3% hits. CHO-K1 KCNQ1, FluxOR thallium flux fluorescence; active compounds read high. AID 2642;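 active = compounds whose thallium flux B-score, printed positive for inhibition, exceeds three library SD while starting fluorescence stays within three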;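 note: channel opened by potassium depolarization with thallium stimulus after 20 min compound exposure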
KCNQ1 pot = potentiators or activators of human KCNQ1 potassium channel. B-score at 10 µM. CHO-K1 KCNQ1, thallium flux FluxOR fluorescence; active compounds read high. AID 2648. 310,000 compounds, 0.35% hits. P51787;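 active = fluorescence ratio B-score, a plate-corrected score, at least three library SD, with initial intensity B-score within 5 SD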
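Assay system: CHO-K1 cells stably expressing KCNQ1; Medium: assay buffer with matched DMSO; Also added: K+/Tl+ depolarizing stimulus; Dosing: single dose; Timing: dye 90 min, compound 20 min, room temperature; Measured by: kinetic FluxOR thallium fluorescence, 10-s 1-Hz baseline, 110-s post-stimulus read; Read-out: peak-minus-minimum fluorescence over initial fluorescence, negative-control normalized, B-scored.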
hERG rescue = hERG (human) protection from proarrhythmic block | Q12809 | CHO-hERG, FluxOR thallium flux, dofetilide IC70 present | activation (rescue from dofetilide block), less the hit threshold, % at 10 µM | 310,000 compounds, 0.51% hits | AID 1511;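 active = activation above the mean of controls blocked by dofetilide plus 5 SD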;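 note: thallium influx through hERG after potassium depolarization seen as dye fluorescence rise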
* = called active by the depositor; i = inactive; · = not tested or not shown.

SMILES	KCNK9 block	Kir21 inh	KCNK3 inh	KCNQ1 inh	KCNQ1 pot	hERG rescue
O=C(NCCNCc1cccc(Cl)c1)c1ccco1	·	·	i	·	·	·
CC(C)CC1NC(=O)N(CC(=O)Nc2ccc(-c3ccccc3)cc2)C1=O (centres undefined)	·	·	i	·	·	·
CCOc1ccc2nc(N3C(=O)/C(=C/c4ccc(Cl)cc4)NC3=S)sc2c1	i	2.47	i	i	26*	-2.5
Cc1ccc(C(C)C)c(OCCCNCc2cccnc2)c1	i	-5.68*	i	i	i	-7.3
CCOc1ccc(N=C2NC(=O)S/C2=C\c2ccc(Cl)cc2)cc1	i	-0.18	i	i	i	11.1*
COc1ccc(OC)c(CCNC(=O)CCc2cn(C)c3ccccc23)c1	i	-5.64*	i	i	i	0.9
CCOC(=O)CCCCCN(Cc1ccccc1)S(=O)(=O)c1ccc([N+](=O)[O-])cc1	i	-0.34	i	7*	i	-9.4
Cc1ccc(F)c(Oc2cc(NN3CCCCC3)c([N+](=O)[O-])cc2[N+](=O)[O-])c1	-7.33*	-0.42	i	i	i	-8.7
O=C(Nc1ccccc1)C1=C[C@@H](C2CCCCC2)C[C@@H](OCCCCO)O1	i	1.9	i	i	i	-7.2
Nc1c(Br)cc2c([nH]c(=O)c3ccccc32)c1Br	·	·	i	·	·	·
CC1(C)CC1C(=O)Nc1ccc([N+](=O)[O-])cc1Br (centres undefined)	i	-1.6	i	i	i	-7.3
CCOc1ccc(CCNC(=O)COC(=O)c2cccc(S(=O)(=O)N3CCOCC3)c2)cc1OCC	i	0.51	i	i	i	-13.8
COc1ccc(-c2csc(NC(=S)NC(=O)c3ccco3)n2)cc1Br	i	-0.17	i	i	i	11.4*
COCC(=O)OC1CCn2c1nc1c2C(=O)C(C)=C(NC(C)=O)C1=O (centres undefined)	·	·	i	·	·	·
CC(C)NC(=O)C1CCCN(c2nnc(-n3cccc3)s2)C1 (centres undefined)	i	0.26	i	i	i	-5.9
Cc1ccc(C(=O)NCCNc2ccc([N+](=O)[O-])cc2C(F)(F)F)cc1	i	-1.05	i	i	i	-5.4
Cc1ccc2cc(CN(CCc3ccccc3)C(=S)NCCCN(C)C)c(=O)[nH]c2c1	i	-1	i	i	i	-11.3
N#CC1=C(N)C2=CCCC[C@H]2[C@H](c2cccc(F)c2)C1(C#N)C#N	i	-5.37*	i	i	i	-10.4
O=C(OCC(=O)N1CCc2ccccc21)[C@@H]1CCCN1S(=O)(=O)c1ccccc1F	·	·	i	·	·	·
Fc1ccc2nc(Nc3nc4c(F)cccc4s3)sc2c1	i	1.43	i	i	46*	0.2
C=C(C)CC(NCc1ccco1)c1ccc(OC)cc1 (centres undefined)	i	-5.36*	i	i	i	-4.5
N#Cc1ccccc1NS(=O)(=O)c1cc2c3c(c1)CCC(=O)N3CCC2	i	1.1	i	i	8*	-6.7
CC(C)CC(C(=O)NC1CCCCC1)N(Cc1ccccc1)C(=O)c1snc(C(N)=O)c1N (centres undefined)	i	-2.16	i	6*	i	-14.1
Cc1cc(NCc2ccccn2)n2nc(C)c(-c3ccccc3)c2n1	i	-1.58	i	6*	i	-16.9
CC1c2ccsc2CCN1S(=O)(=O)c1cccs1 (centres undefined)	i	-6.25*	i	i	i	-6.8
SMILES	KCNK9 block	Kir21 inh	KCNK3 inh	KCNQ1 inh	KCNQ1 pot	hERG rescue
O=C(Nc1ccc(OC(F)(F)F)cc1)Nc1cccc([N+](=O)[O-])c1	i	-0.31	i	7*	i	-18.0
O=C(c1ccco1)N(CCC(c1ccccc1)c1ccco1)Cc1ccccc1 (centres undefined)	-7.16*	-1.02	i	i	i	-15.8
CCOC(=O)N1CCC(N2Cc3cccc(C(=O)Nc4ccc(OCC)cc4)c3C2=O)CC1	i	0.06	i	i	i	-9.8
COc1cc2c(cc1OC)CN(c1ccc(-c3ccccc3OC)nn1)CC2	i	-0.05	i	i	i	-10.8
COc1ccc(Br)cc1CN(C)CC(O)COc1ccc(Br)cc1 (centres undefined)	i	-6.51*	i	i	i	-15.8
OCc1cn(-c2ccccc2)nc1-c1ccc(-c2nn(-c3ccccc3)cc2CO)cc1	i	-0.28	i	i	i	-9.5
O=[N+]([O-])c1ccc(Sc2ncccn2)c([N+](=O)[O-])c1	i	-1.08	i	i	i	-8.7
Cc1cc(C)cc(NC(=O)c2cc(C)nc3ccccc23)c1	i	3.52	i	i	i	-3.4
O=C(COC(=O)/C=C/C(=O)OCC(=O)NC12CC3CC(CC(C3)C1)C2)NC12CC3CC(CC(C3)C1)C2	i	0	i	i	i	-12.3
COc1ccccc1C(CC(=O)Nc1nccs1)c1ccco1 (centres undefined)	i	-0.52	i	i	i	-4.4
O=C1C2C3C=CC(C3)C2C(=O)N1/N=C/c1ccc(-c2ccccc2[N+](=O)[O-])o1 (centres undefined)	i	0.01	i	i	i	-4.0
CCCn1c(SCC(=O)Nc2nonc2C)nnc1-c1ccoc1C	i	-0.03	i	i	i	-6.3
COc1ccc(C(=O)/C(=C\c2ccco2)N2C=CC=CC2=C(C#N)C#N)cc1	i	-9.88*	i	i	i	-18.7
CCCSC(=S)c1c(C)[nH]n(-c2ccccc2)c1=O	i	0	i	i	16*	26.9*
c1ccc(-c2csc3nnc(SCc4ccc5c(c4)OCO5)n23)cc1	i	-4.27*	i	i	i	-1.6
CN(C)CCNC(=O)/C(=C/c1ccc(-c2ccc(Cl)cc2Cl)o1)NC(=O)c1ccccc1	i	-5.63*	i	i	i	-21.1
Cc1ccc(N2CC(C(=O)Nc3ccc4c(c3)OCO4)CC2=O)cc1C (centres undefined)	i	2.84	i	i	i	-5.2
Clc1ccc(CSc2nnnn2-c2ccc3c(c2)OCO3)c(Cl)c1	-7.01*	-0.48	i	i	i	-7.9
CCCCn1nnc(NC(=O)c2ccc(-c3cccc([N+](=O)[O-])c3)o2)n1	i	0.46	·	i	i	21.6*
C/C(=N\Nc1nc(C)c(C)s1)c1ccc([N+](=O)[O-])cc1	i	2.25	i	i	19*	30.4*
CC(=O)NC1CC2CCCC(C1)N2C(=O)Nc1ccccc1C (centres undefined)	·	·	i	·	·	·
